Data published in ChEMBL document CHEMBL5058577, “EUbOPEN Chemogenomics Library 2 (Multiplex)” (2022).

Tested on: Fibroblast
Test: Multiplex assay against human fibroblast
Type: toxicity, cell-based
Summary of the method: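 Cells stained live at seeding with Hoechst33342, BioTracker Green Microtubule Cytoskeleton Dye, MitoTracker Red and Annexin V Alexa Fluor 680 were imaged on a CQ1 microscope at 37°C and 5% CO2 after compound addition. Their classification by CellPathfinder machine-learning gating ran from Hoechst high-intensity objects versus normal cells, to healthy, pyknosed or fragmented nuclei among normal cells, to mitotic or apoptotic among pyknosed cells. Tubulin, mitochondrial-mass and membrane-permeability phenotypes are per cents of healthy-nucleus cells.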

[1] = 12 h, 1 µM, compound concentration 1 uM, replicate 1
[2] = 12 h, 1 µM, compound concentration 1 uM, replicate 2
[3] = 12 h, 10 µM, compound concentration 10 uM, replicate 1
[4] = 12 h, 10 µM, compound concentration 10 uM, replicate 2
[5] = 24 h, 1 µM, compound concentration 1 uM, replicate 1
[6] = 24 h, 1 µM, compound concentration 1 uM, replicate 2
[7] = 24 h, 10 µM, compound concentration 10 uM, replicate 1
[8] = 24 h, 10 µM, compound concentration 10 uM, replicate 2
[9] = 48 h, 1 µM, compound concentration 1 uM, replicate 1
[10] = 48 h, 1 µM, compound concentration 1 uM, replicate 2
[11] = 48 h, 10 µM, compound concentration 10 uM, replicate 1
[12] = 48 h, 10 µM, compound concentration 10 uM, replicate 2

O=C(NCC(=O)N1CC[C@H](N[C@H]2CC[C@@](O)(c3ccc(-c4ncccn4)cn3)CC2)C1)c1cccc(C(F)(F)F)c1 [PF-4136309]
Population Apoptotic (%) [1]: 53%
Population Fragmented Nuclei (%) [1]: 13%
Population Healthy Nuclei (%) [1]: 63%
Population Hoechst High Intensity Objects (%) [1]: 2%
Population Membrane Permeable-Phenotype (%) [1]: 1%
Population Mitochondria Different-Phenotype (%) [1]: 4%
Population Mitotic Cells (%) [1]: 46%
Population Normal (%) [1]: 97%
Population Pyknosed Nuclei (%) [1]: 23%
Population Tubulin-Different-Phenotype (%) [1]: 28%
Total Cell Count [1]: 142
Population Apoptotic (%) [2]: 22%
Population Fragmented Nuclei (%) [2]: 25%
Population Healthy Nuclei (%) [2]: 52%
Population Hoechst High Intensity Objects (%) [2]: 5%
Population Membrane Permeable-Phenotype (%) [2]: 13%
Population Mitochondria Different-Phenotype (%) [2]: 7%
Population Mitotic Cells (%) [2]: 77%
Population Normal (%) [2]: 94%
Population Pyknosed Nuclei (%) [2]: 21%
Population Tubulin-Different-Phenotype (%) [2]: 60%
Total Cell Count [2]: 152
Population Apoptotic (%) [3]: 60%
Population Fragmented Nuclei (%) [3]: 18%
Population Healthy Nuclei (%) [3]: 69%
Population Hoechst High Intensity Objects (%) [3]: 2%
Population Membrane Permeable-Phenotype (%) [3]: 0%
Population Mitochondria Different-Phenotype (%) [3]: 11%
Population Mitotic Cells (%) [3]: 40%
Population Normal (%) [3]: 97%
Population Pyknosed Nuclei (%) [3]: 12%
Population Tubulin-Different-Phenotype (%) [3]: 46%
Total Cell Count [3]: 210
Population Apoptotic (%) [4]: 25%
Population Fragmented Nuclei (%) [4]: 24%
Population Healthy Nuclei (%) [4]: 52%
Population Hoechst High Intensity Objects (%) [4]: 5%
Population Membrane Permeable-Phenotype (%) [4]: 4%
Population Mitochondria Different-Phenotype (%) [4]: 6%
Population Mitotic Cells (%) [4]: 75%
Population Normal (%) [4]: 94%
Population Pyknosed Nuclei (%) [4]: 23%
Population Tubulin-Different-Phenotype (%) [4]: 44%
Total Cell Count [4]: 128
Population Apoptotic (%) [5]: 61%
Population Fragmented Nuclei (%) [5]: 14%
Population Healthy Nuclei (%) [5]: 60%
Population Hoechst High Intensity Objects (%) [5]: 2%
Population Membrane Permeable-Phenotype (%) [5]: 1%
Population Mitochondria Different-Phenotype (%) [5]: 4%
Population Mitotic Cells (%) [5]: 38%
Population Normal (%) [5]: 97%
Population Pyknosed Nuclei (%) [5]: 25%
Population Tubulin-Different-Phenotype (%) [5]: 32%
Total Cell Count [5]: 139
Population Apoptotic (%) [6]: 45%
Population Fragmented Nuclei (%) [6]: 33%
Population Healthy Nuclei (%) [6]: 52%
Population Hoechst High Intensity Objects (%) [6]: 4%
Population Membrane Permeable-Phenotype (%) [6]: 16%
Population Mitochondria Different-Phenotype (%) [6]: 1%
Population Mitotic Cells (%) [6]: 55%
Population Normal (%) [6]: 95%
Population Pyknosed Nuclei (%) [6]: 14%
Population Tubulin-Different-Phenotype (%) [6]: 52%
Total Cell Count [6]: 148
Population Apoptotic (%) [7]: 36%
Population Fragmented Nuclei (%) [7]: 15%
Population Healthy Nuclei (%) [7]: 72%
Population Hoechst High Intensity Objects (%) [7]: 3%
Population Membrane Permeable-Phenotype (%) [7]: 0%
Population Mitochondria Different-Phenotype (%) [7]: 10%
Population Mitotic Cells (%) [7]: 63%
Population Normal (%) [7]: 96%
Population Pyknosed Nuclei (%) [7]: 11%
Population Tubulin-Different-Phenotype (%) [7]: 34%
Total Cell Count [7]: 203
Population Apoptotic (%) [8]: 30%
Population Fragmented Nuclei (%) [8]: 29%
Population Healthy Nuclei (%) [8]: 48%
Population Hoechst High Intensity Objects (%) [8]: 2%
Population Membrane Permeable-Phenotype (%) [8]: 6%
Population Mitochondria Different-Phenotype (%) [8]: 4%
Population Mitotic Cells (%) [8]: 70%
Population Normal (%) [8]: 97%
Population Pyknosed Nuclei (%) [8]: 22%
Population Tubulin-Different-Phenotype (%) [8]: 52%
Total Cell Count [8]: 139
Population Apoptotic (%) [9]: 58%
Population Fragmented Nuclei (%) [9]: 26%
Population Healthy Nuclei (%) [9]: 49%
Population Hoechst High Intensity Objects (%) [9]: 2%
Population Membrane Permeable-Phenotype (%) [9]: 2%
Population Mitochondria Different-Phenotype (%) [9]: 2%
Population Mitotic Cells (%) [9]: 41%
Population Normal (%) [9]: 97%
Population Pyknosed Nuclei (%) [9]: 24%
Population Tubulin-Different-Phenotype (%) [9]: 27%
Total Cell Count [9]: 149
Population Apoptotic (%) [10]: 50%
Population Fragmented Nuclei (%) [10]: 36%
Population Hoechst High Intensity Objects (%) [10]: 4%
Population Membrane Permeable-Phenotype (%) [10]: 7%
Population Mitochondria Different-Phenotype (%) [10]: 4%
Population Mitotic Cells (%) [10]: 50%
Population Normal (%) [10]: 95%
Population Pyknosed Nuclei (%) [10]: 13%
Population Tubulin-Different-Phenotype (%) [10]: 46%
Total Cell Count [10]: 137
Population Apoptotic (%) [11]: 47%
Population Fragmented Nuclei (%) [11]: 18%
Population Healthy Nuclei (%) [11]: 72%
Population Hoechst High Intensity Objects (%) [11]: 6%
Population Membrane Permeable-Phenotype (%) [11]: 0%
Population Mitochondria Different-Phenotype (%) [11]: 15%
Population Mitotic Cells (%) [11]: 52%
Population Normal (%) [11]: 93%
Population Pyknosed Nuclei (%) [11]: 9%
Population Tubulin-Different-Phenotype (%) [11]: 47%
Total Cell Count [11]: 195
Population Apoptotic (%) [12]: 63%
Population Fragmented Nuclei (%) [12]: 31%
Population Healthy Nuclei (%) [12]: 52%
Population Membrane Permeable-Phenotype (%) [12]: 6%
Population Mitochondria Different-Phenotype (%) [12]: 6%
Population Mitotic Cells (%) [12]: 36%
Population Pyknosed Nuclei (%) [12]: 15%
Population Tubulin-Different-Phenotype (%) [12]: 54%
Total Cell Count [12]: 129
